Columns and labels:
[1] = molecular target: T1, NAD-dependent protein deacetylase sirtuin-2 (Homo sapiens) (UniProt Q8IXJ6); experiment: Inhibition of recombinant N-terminal tagged human SIRT2 expressed in Escherichia coli at 100 uM using Fluor De Lys SIRT2 as substrate preincubated for 30 mins followed by substrate addition and measured after 1 hr in presence of NAD+ by fluorescence assay relative to control; details: time 90.0 min
T1 sequence (whole entry): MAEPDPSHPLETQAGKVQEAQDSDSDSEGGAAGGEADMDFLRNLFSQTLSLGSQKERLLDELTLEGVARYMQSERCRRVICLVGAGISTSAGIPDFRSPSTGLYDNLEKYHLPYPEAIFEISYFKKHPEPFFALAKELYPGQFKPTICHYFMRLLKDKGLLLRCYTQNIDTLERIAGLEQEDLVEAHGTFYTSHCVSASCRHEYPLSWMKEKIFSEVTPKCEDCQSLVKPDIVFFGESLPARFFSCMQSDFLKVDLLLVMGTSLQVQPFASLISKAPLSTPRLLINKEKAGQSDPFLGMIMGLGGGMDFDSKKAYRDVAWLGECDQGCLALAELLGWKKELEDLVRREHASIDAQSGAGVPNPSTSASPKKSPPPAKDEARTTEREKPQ
Procedure, shortened: (§1)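 Human recombinant SIRT enzyme and compound (1% v/v final DMSO) in SIRT assay buffer were preincubated at 37 °C for 30 min. NAD⁺ and Fluor de Lys deacetylase substrate were then added. Fluorescence was read at excitation 360 nm, emission 460 nm. % inhibition was taken from inhibited wells relative to control wells.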

[2] = molecular target: T2, NAD-dependent protein deacetylase sirtuin-1 (Homo sapiens) (UniProt Q96EB6); experiment: Inhibition of recombinant N-terminal tagged human SIRT1 expressed in Escherichia coli at 100 uM using Fluor De Lys SIRT1 as substrate preincubated for 30 mins followed by substrate addition and measured after 1 hr in presence of NAD+ by fluorescence assay relative to control; details: time 90.0 min; procedure, shortened: as §1
T2 sequence (whole entry): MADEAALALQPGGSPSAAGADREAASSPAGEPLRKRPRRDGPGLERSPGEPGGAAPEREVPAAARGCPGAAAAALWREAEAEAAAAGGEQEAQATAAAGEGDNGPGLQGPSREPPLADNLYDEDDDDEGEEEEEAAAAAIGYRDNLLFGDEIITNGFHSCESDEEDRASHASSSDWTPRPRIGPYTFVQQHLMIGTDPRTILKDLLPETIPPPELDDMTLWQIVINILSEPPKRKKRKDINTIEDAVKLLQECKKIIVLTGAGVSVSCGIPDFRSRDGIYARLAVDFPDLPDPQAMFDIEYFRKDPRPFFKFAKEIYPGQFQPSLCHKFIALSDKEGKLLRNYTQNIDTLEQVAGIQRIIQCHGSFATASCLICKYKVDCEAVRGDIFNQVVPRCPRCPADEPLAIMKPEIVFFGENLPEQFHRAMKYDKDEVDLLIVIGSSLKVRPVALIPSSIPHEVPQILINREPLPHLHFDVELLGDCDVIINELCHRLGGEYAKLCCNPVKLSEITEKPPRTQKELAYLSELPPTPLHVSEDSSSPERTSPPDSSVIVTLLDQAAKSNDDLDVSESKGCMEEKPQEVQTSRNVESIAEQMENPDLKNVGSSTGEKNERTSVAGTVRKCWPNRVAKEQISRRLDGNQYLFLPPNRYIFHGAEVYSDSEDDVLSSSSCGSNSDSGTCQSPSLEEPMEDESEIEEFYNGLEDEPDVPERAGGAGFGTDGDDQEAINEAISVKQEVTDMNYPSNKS

[3] = molecular target: T2, NAD-dependent protein deacetylase sirtuin-1 (Homo sapiens); experiment: Inhibition of recombinant N-terminal tagged human SIRT1 expressed in Escherichia coli at 300 uM using Fluor De Lys SIRT1 as substrate preincubated for 30 mins followed by substrate addition and measured after 1 hr in presence of NAD+ by fluorescence assay relative to control; details: time 90.0 min; procedure, shortened: as §1
[4] = molecular target: T1, NAD-dependent protein deacetylase sirtuin-2 (Homo sapiens); experiment: Inhibition of recombinant N-terminal tagged human SIRT2 expressed in Escherichia coli at 300 uM using Fluor De Lys SIRT2 as substrate preincubated for 30 mins followed by substrate addition and measured after 1 hr in presence of NAD+ by fluorescence assay relative to control; details: time 90.0 min; procedure, shortened: as §1
[5] = molecular target: T3, NAD-dependent protein deacetylase sirtuin-3, mitochondrial (Homo sapiens) (UniProt Q9NTG7); experiment: Inhibition of recombinant N-terminal tagged human SIRT3 (102 to 399 residues) expressed in Escherichia coli at 300 uM using Fluor De Lys SIRT2 as substrate preincubated for 30 mins followed by substrate addition and measured after 1 hr in presence of NAD+ by fluorescence assay relative to control; details: time 90.0 min; procedure, shortened: as §1
T3 sequence (whole entry): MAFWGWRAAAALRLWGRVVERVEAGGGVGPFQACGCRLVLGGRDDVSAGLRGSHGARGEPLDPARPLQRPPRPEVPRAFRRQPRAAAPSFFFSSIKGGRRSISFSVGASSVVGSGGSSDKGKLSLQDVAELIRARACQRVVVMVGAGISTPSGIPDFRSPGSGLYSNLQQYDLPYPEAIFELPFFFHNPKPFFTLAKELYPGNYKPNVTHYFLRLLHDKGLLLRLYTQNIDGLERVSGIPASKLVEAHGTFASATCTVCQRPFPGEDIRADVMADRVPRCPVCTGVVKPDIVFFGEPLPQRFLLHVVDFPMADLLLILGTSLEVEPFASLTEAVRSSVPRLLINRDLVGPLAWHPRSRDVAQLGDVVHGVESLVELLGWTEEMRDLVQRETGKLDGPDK

[6] = tested on: MCF7; experiment: Cytotoxicity against human MCF7 cells assessed as reduction in cell viability measured after 48 hrs by MTT assay; assay type: functional, cell-based; details: MCF7, 48 h
Procedure, shortened: (§2)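 MCF-7 cells were grown in DMEM with 10% FBS and 1% penicillin–streptomycin to 70% confluency. 180 µl of a 5 × 10⁴ cells/ml suspension was seeded per well and held 24 h at 37 °C in 5% CO₂. Cells were exposed to 1, 10, 25, 50, 100 or 200 µM, then treated with MTT (5 mg/ml) for 4 h and read at 540 nm. Untreated cells served as control. Done in triplicate; IC50 from linear regression of concentration vs % viable cells.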

[7] = tested on: MCF7; experiment: Cytotoxicity against human MCF7 cells assessed as reduction in cell viability measured after 72 hrs by MTT assay; assay type: functional, cell-based; details: MCF7, 72 h; procedure, shortened: as §2

| SMILES | inhibition [1] [%] | inhibition [2] [%] | inhibition [3] [%] | inhibition [4] [%] | inhibition [5] [%] | IC50 [6] [µM] | IC50 [7] [µM] |
| --- | --- | --- | --- | --- | --- | --- | --- |
| Cc1ccc(C(=O)Nc2ccc(S(=O)(=O)O)c3cc(S(=O)(=O)O)cc(S(=O)(=O)O)c23)cc1NC(=O)c1cccc(NC(=O)Nc2cccc(C(=O)Nc3cc(C(=O)Nc4ccc(S(=O)(=O)O)c5cc(S(=O)(=O)O)cc(S(=O)(=O)O)c45)ccc3C)c2)c1 | 98.4 | – | – | – | – | – | – |
| O=C(c1ccc(Oc2ccccc2)cc1)N1CCc2ccccc2C1 | – | 21.5 | – | – | – | – | – |
| ON=C(c1cccc(Oc2ccccc2)c1)N1CCc2ccccc2C1 | 51.6 | 47.2 | – | – | – | 41.1 | 33.1 |
| CC(C)N1CCN(C(=O)c2cccc(Oc3ccccc3)c2)CC1 | – | 48.1 | – | – | – | 465 | 321 |

Second part, led by results:

| inhibition [1] [%] | inhibition [2] [%] | inhibition [3] [%] | inhibition [4] [%] | inhibition [5] [%] | SMILES | IC50 [6] [µM] | IC50 [7] [µM] |
| --- | --- | --- | --- | --- | --- | --- | --- |
| 11.1 | – | – | – | – | CC(=O)c1ccc(NC(=O)c2cccc(Oc3ccccc3)c2)cc1 | – | – |
| – | 36.1 | – | – | – | CC(=O)c1ccc(NC(=O)c2ccc(Oc3ccccc3)cc2)cc1 | – | – |
| – | – | 31.4 | 42.5 | 18.2 | Cc1ccc(Oc2cccc(C(=O)N[C@@H](C)c3ccccc3)c2)nn1 | 328 | > 1000 |
| 17.1 | 36.1 | – | – | – | O=C(Nc1ccc2ccccc2c1)c1cccc(Oc2ncccn2)c1 | – | – |
| 10.8 | 56.5 | – | – | – | O=C(c1cccc(Oc2ccccc2)c1)N1CCc2ccccc2C1 | 159 | 147 |
| – | 46 | – | – | – | NC(=O)c1ccc(NC(=O)c2ccc(Oc3ccccc3)cc2)cc1 | 524 | 356 |
